PMI act: activators of human PMI, primary screen, biochemical, fluorescence intensity, near-Km mannose 6-phosphate; 0.005% of 190,000 active; AID 1214, 2008; purified human PMI, coupled resazurin fluorescence, 20 min; stronger effect = higher value; 1 = vehicle control, 0 substrate-free wells; activation factor at 20 µM;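 active means activation factor of 2 or more at 20 µM, relative to plate controls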
HMGR II inh: inhibitors of E. faecalis class II HMGR, primary screen, biochemical, Enterococcus faecalis | HMG-CoA reductase (Enterococcus faecalis, mvaE) | 0.41% of 190,000 active | AID 1066, 2008 | inhibition, % at 10 µM | purified E. faecalis HMGR, NADPH absorbance 340 nm kinetic;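 active means inhibition above a set limit, the median over all tested compounds plus 3 SD, cut at about 9.5% in these data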;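 further: enzyme runs in reverse so mevalonate oxidation gives rising NADPH absorbance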
Rad51 HR inh: human RAD51 strand exchange inhibitors, primary screen, biochemical, fluorescence | DNA repair protein RAD51 homolog 1 (Homo sapiens), Q06609 | hRad51 DNA strand exchange, fluorescence dequenching | inhibition, % at 10 µM | 0.085% of 200,000 active | AID 1385, 2008;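 active means inhibition above 40% at the single screening dose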
Target sequence (Q06609 whole entry, looked up): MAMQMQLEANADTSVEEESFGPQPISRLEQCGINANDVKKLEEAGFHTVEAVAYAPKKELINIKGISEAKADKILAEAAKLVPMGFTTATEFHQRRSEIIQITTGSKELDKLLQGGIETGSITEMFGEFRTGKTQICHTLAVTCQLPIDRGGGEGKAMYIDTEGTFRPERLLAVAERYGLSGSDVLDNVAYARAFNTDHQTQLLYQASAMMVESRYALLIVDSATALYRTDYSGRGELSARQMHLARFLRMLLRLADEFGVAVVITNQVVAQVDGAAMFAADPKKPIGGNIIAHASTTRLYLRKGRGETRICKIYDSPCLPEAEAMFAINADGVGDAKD
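Test system: preformed human Rad51 ssDNA filaments; also added: Donor/quencher-labelled 47-bp dsDNA substrate; doses: 10 µM final, single point; times: 37 °C 15-min filament assembly, 30-min compound preincubation, 15-min exchange; detection: FRET fluorescence dequenching, excitation 485 nm, emission 520 nm; read-out basis: Fluorescence-based percent inhibition, control- and blank-normalised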
PMI act hi M6P: human PMI activators, high substrate, primary screen, biochemical, fluorescence intensity, near-saturating mannose 6-phosphate; Mannose-6-phosphate isomerase (Homo sapiens), P34949; AID 1216, 2008; coupled PMI enzyme assay, resazurin fluorescence, 20 min; stronger effect = higher value; 1 = untreated enzyme, 0 = substrate-free blank; activation factor at 20 µM; 0.34% of 190,000 active;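 active means activation factor of 2 or more at 20 µM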
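Material: human phosphomannose isomerase with PGI, G6PDH, diaphorase coupling enzymes. Quantity: 15 ng/mL PMI. Medium: HEPES pH 7.4 buffer with MgCl2 and Tween-20. Reagent: Near-saturating mannose-6-phosphate, 1.0 mM. Compound: 20 µM single dose. Times: enzyme reaction with compound 20 min at room temperature. Detection: resorufin fluorescence at Ex 544/Em 590 nm.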
m-calpain inh: inhibitors of pig calpain II, primary screen, biochemical, fluorogenic peptide substrate, 1536-well | purified calpain II, 30 min | inhibition, % at 16 µM | 0.37% of 220,000 active | AID 1236, 2008;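 active means inhibition above about 50%, limit read from the data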
Each line names hits and unclear results; the compound was inactive in the other large screens. Compounds with a hit are over-represented: about 1.1% of the library has one in this group of screens.

CCOC(=O)CNC(=O)CN1C(=O)CC(c2ccccc2)S(=O)(=O)c2ccccc21 (stereo not given)	HMGR II inh 10.7
N#Cc1c(-c2ccccc2)nc(SCC(=O)Nc2nnc(C(F)(F)F)s2)[nH]c1=O	HMGR II inh 13
CC(=O)c1cc2c(cc1N/C(=N/S(=O)(=O)c1ccccc1)c1ccc(Cl)cc1)OCO2	HMGR II inh 13
O=C(O)c1cccc(-n2cccc2/C=C2/NC(=O)N(c3ccc(Cl)cc3)C2=O)c1	HMGR II inh 10
Cc1cccc(OCCn2c(=S)[nH]c3ccccc32)c1	HMGR II inh 11.3
C/C(=N\Nc1ccc([N+](=O)[O-])cc1)c1ccc(N)cc1	PMI act hi M6P 2.3
CCOc1ccccc1C(=O)Nc1nccs1	Rad51 HR inh 134
CCC(=O)Nc1ccc(NC(=O)CSc2nnnn2-c2ccc3c(c2)OCCO3)cc1	none
Cc1cc(Br)ccc1SCC(=O)OCC(=O)c1c(N)n(C)c(=O)n(C)c1=O	m-calpain inh 77 (no result: PMI act, HMGR II inh, PMI act hi M6P)
COc1ccc2sc(SCCCS(=O)(=O)O)[n+](CCCS(=O)(=O)[O-])c2c1	none
COc1ccc(CCNC(=O)NC23CC4CC(CC(C4)C2)C3)cc1OC	none
O=C(COC(=O)CCc1ccccc1)Nc1ccccc1OC(F)F	none (no result: PMI act, HMGR II inh, PMI act hi M6P)
O=C(CCn1cnnn1)Nc1ccc(Cl)c(Cl)c1	HMGR II inh 14
Cc1cc(=S)cc(C)n1CCO	PMI act hi M6P 2.4 (no result: Rad51 HR inh)
CCc1cccc(CC)c1NC(=O)c1cc(CN2C(=O)c3ccccc3C2=O)ccc1OC	m-calpain inh 50.1
CN1C(=O)C2C(c3ccc(N(C)C)cc3)=NN(Cc3ccccc3)C2C1=O (stereo not given)	none
Cc1cc(C)cc(N2C(=O)CC(Sc3nnnn3-c3ccccc3)C2=O)c1 (stereo not given)	Rad51 HR inh 108.6
O=C(CCCSc1ccccc1)Nc1nc(-c2ccccn2)cs1	none
CN1C(=O)C(O)(CC(=O)c2cccs2)c2ccccc21 (stereo not given)	none
Cc1ccc(C(=O)Cn2cnc3ccccc3c2=O)cc1	HMGR II inh 10
Fc1ccc(N/N=C2/CC(c3ccccc3)Oc3ccccc32)c(F)c1 (stereo not given)	PMI act hi M6P 2.5
Cn1c(N)c(C(=O)COC(=O)C2CCC(C(C)(C)C)CC2)c(=O)n(C)c1=O (stereo not given)	m-calpain inh 110 (no result: Rad51 HR inh)
O=c1oc2ccccc2n1CCCCCn1c(=O)oc2ccccc21	none
O=C(CSc1nnnn1-c1ccc2c(c1)OCCO2)OC1CCCCC1	m-calpain inh 71
C/C(=N\NC(N)=S)c1ccc(-n2ccnc2)cc1	none (no result: PMI act, HMGR II inh, PMI act hi M6P)
CCCn1c(SCC(=O)NC(C)(C)C)nnc1C(C)C	none
CN(C)c1ccc(/C=C/c2ccc3ccccc3[n+]2C)cc1	m-calpain inh 57
O=C(COC(=O)c1ccccc1O)Nc1cccnc1Cl	none
COCCNC(=O)C(c1ccccc1)N(C(=O)Cn1nnc2ccccc21)c1cccnc1 (stereo not given)	none
CC(=O)c1cc2c(cc1NS(=O)(=O)c1ccccc1)OCO2	none
CCOC(=O)C1=NN(N=O)C2(CC(=O)N(c3cc(C)cc(C)c3)C2=O)C1 (stereo not given)	PMI act hi M6P 2.2
COc1ccc(NC(=O)c2ccccc2N(Cc2ccccc2)S(C)(=O)=O)cc1	none (no result: Rad51 HR inh)
O=C(NCc1cccnc1)c1ccc2c(=O)n(CCCN3CCCC3=O)c(=S)[nH]c2c1	m-calpain inh 84
CCCCN1C(=O)C2(NNc3ccccc3O2)c2ccccc21 (stereo not given)	PMI act hi M6P 2.1
COC(=O)c1cccc(NC(=O)c2cccnc2C(=O)O)c1C	none
COc1ccc(/C(N)=N/OC(=O)Cc2ccccc2[N+](=O)[O-])cc1	m-calpain inh 56.7
Cc1cccc(OCCn2c(S(=O)(=O)O)nc3ccccc32)c1	none
CCN(CC)c1nc(-c2ccccn2)nc(-c2ccccc2)c1C#N	none
COc1ccc(C(=O)NCC(=O)NCC2COc3ccccc3O2)cc1 (stereo not given)	none
CCc1ccc(NC(=O)C(=O)NCCN2CCN(S(C)(=O)=O)CC2)cc1	HMGR II inh 11
COc1ccc(S(=O)CC(=O)Nc2ccc(Cl)cc2Cl)cc1 (stereo not given)	none
CCC(C)NC(=O)CCn1c(-c2ccc(F)cc2)cc(C(C)=O)c1C (stereo not given)	HMGR II inh 9.7
Cn1cc([N+](=O)[O-])c(C(=O)Nc2cc(Oc3cccnc3)cc([N+](=O)[O-])c2)n1	m-calpain inh 59
Cc1ccc(C2=NNC(=O)C(c3ccc(Cl)cc3)C2)cc1 (stereo not given)	none
COc1ccc(OC)c(NC(=O)CSc2ccc3ccccc3c2)c1	none
Cc1ccc(NC2OC(C(O)CO)C(O)C2O)cc1[N+](=O)[O-] (stereo not given)	none
N#CC(C#N)=c1ccc2c(c1)NC1(CCCCC1)N=2	none
CCc1cc(/C(Cc2ccccn2)=N\Nc2ccccc2)c(O)cc1O	PMI act hi M6P 2.1
COc1ccc(C)cc1NC(=O)COC(=O)C1CCN(C(=O)c2ccc(Cl)cc2)CC1	HMGR II inh 18.9
C/C(Cc1ccccc1)=N\NC(=O)CNC(=O)COc1cccc(C)c1	none (no result: PMI act, HMGR II inh, PMI act hi M6P)
CSCCC(=O)Nc1nc(-c2ccccn2)cs1	PMI act hi M6P 2.2
Cc1ccc(NN=C2c3ccccc3-c3ccccc32)cc1	PMI act hi M6P 2.2
CN(C)c1ccc(/C=C/c2ccc3c4ccccc4ccc3[n+]2-c2ccccc2)cc1	Rad51 HR inh 51
CCOC(=O)c1c2c3c(c(Cl)ccc3[nH]c1=O)C(=O)c1ccccc1-2	PMI act hi M6P 2
CSC1=C(C#N)C(c2ccccc2)C(C(C)=O)=C(C)N1 (stereo not given)	none
CCc1ccc(OCC(=O)c2c(O)c3ccccc3oc2=O)cc1	none (no result: Rad51 HR inh)
Cc1cc(NC(=O)CCC(=O)N(CC(=O)NC2CCCC2)c2ccccc2)no1	HMGR II inh 10.2
O=C(c1ccco1)N1CCN(c2ncnc3scc(-c4cccs4)c23)CC1	none
Cc1ccc(S(=O)(=O)N/N=C\c2ccc([N+](=O)[O-])o2)cc1	PMI act hi M6P 2.1
N#CC1=C(N)NC(SCc2ccc(Cl)cc2)=C(C#N)C12CCCCC2	m-calpain inh 64
CC(=O)N/C(=C/c1ccc([N+](=O)[O-])cc1)C(=O)O	none
COC(=O)c1nc(N)sc1-c1ccccc1	Rad51 HR inh 75.5

Screening data deposited in PubChem by several laboratories.
